According to ChEMBL document CHEMBL2413035, “Synthesis and biological activity of benzo-fused 7-deazaadenosine analogues. 5- and 6-substituted 4-amino- or 4-alkylpyrimido[4,5-b]indole ribonucleosides” (Bioorg Med Chem, 2013):
Calls of active or inactive are those of the source. The rule behind the calls is not given here.

Legend:
[1] = tested on: HepG2; test: Cytotoxicity against human HepG2 cells after 3 days by XTT assay; type: functional, cell-based; details: for IC50: HepG2, 72 h
Method in brief: (§1)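 ATCC lines HL60, HeLa S3, CCRF-CEM and HepG2 exposed to compound for 3 days. Viability read by metabolic XTT tetrazolium reduction.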

[2] = tested on: HeLa S3; test: (§2) Cytotoxicity against human HeLaS3 cells after 3 days by XTT assay; type: functional, cell-based; method in brief: as §1
[3] = tested on: Hepatitis C virus; test: Antiviral activity against HCV 2A infected in […] cells; type: functional, organism-based, Hepacivirus hominis; details: genotype 2a
[4] = tested on: Hepatitis C virus; test: Antiviral activity against HCV 1B infected in […] cells; type: functional, organism-based, Hepacivirus hominis; details: genotype 1b
[5] = tested on: Hepatitis C virus; test: Antiviral activity against HCV 1A infected in […] cells; type: functional, organism-based, Hepacivirus hominis; details: subtype 1a
[6] = Cytotoxicity against human […] cells infected with HCV 2A; type: cell-based
[7] = Cytotoxicity against human […] cells infected with HCV 1B; type: cell-based
[8] = Cytotoxicity against human […] cells infected with HCV 1A; type: cell-based
[9] = tested on: HL-60; test: Cytotoxicity against human HL60 cells after 3 days by XTT assay; type: functional, cell-based; details: for IC50: HL-60, 72 h; method in brief: as §1
[10] = tested on: CCRF-CEM; test: Cytotoxicity against human CCRF-CEM cells after 3 days by XTT assay; type: functional, cell-based; details: for IC50: 72 h; method in brief: as §1
[11] = tested on: dengue virus type 2; test: Antiviral activity against Dengue virus 2 infected in Vero cells after 3 days by fluorescence microscopy; type: functional, organism-based; details: 72 h
Method in brief: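 Vero cells, 20,000/well, seeded the day before in DMEM with L-glutamine, 2% FBS and penicillin/streptomycin. Two-fold serial compound dilutions added in triplicate; DENV-2 added 1 h later at MOI 0.3 IU/cell. Incubated 3 days at 37 °C, 5% CO2. Cells fixed and permeabilized, then stained with DENV-2-specific antibody and Cy3 anti-mouse IgG. Imaged by fluorescence microscopy; EC50 by nonlinear regression.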

[12] = Cytotoxicity against african green monkey Vero cells after 48 hrs by XTT assay; type: cell-based; details: chlorocebus sabaeus
Method in brief: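 Vero monolayers incubated with serial compound dilutions for 48 h. XTT added for 4 h, and formazan quantified spectrophotometrically. CC50, the 50% cytotoxic concentration, derived by nonlinear regression.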

[13] = Selectivity index, ratio of CC50 for african green monkey Vero cells to EC50 for Dengue virus 2 infected in Vero cells; type: toxicity, cell-based; details: read-out: Ratio CC50/EC50
[14] = as §2; type: functional, cell-based; details: HeLa S3, 72 h; method in brief: as §1

EC50 [3] [µM] | EC50 [4] [µM] | EC50 [5] [µM] | EC50 [11] [µM] | Compound | Activity [1] | Activity [2] | CC50 [6] [µM] | CC50 [7] [µM] | CC50 [8] [µM] | Activity [9] | Activity [10] | CC50 at 48 h [12] [µM] | selectivity ratio [13] | IC50 [1] [µM] | IC50 [14] [µM] | IC50 [9] [µM] | IC50 [10] [µM]
> 44 | 7.07 | 21.3 | – | CN(C)c1ncnc2c1c1ccccc1n2[C@@H]1O[C@H](CO)[C@@H](O)[C@H]1O | inactive | inactive | > 44 | > 44 | > 44 | inactive | inactive | – | – | – | – | – | –
– | – | – | – | Nc1ncnc2c1c1cc(-c3ccoc3)ccc1n2[C@@H]1O[C@H](CO)[C@@H](O)[C@H]1O | inactive | inactive | – | – | – | inactive | inactive | – | – | – | – | – | –
– | – | – | – | Nc1ncnc2c1c1cc(-c3ccco3)ccc1n2[C@@H]1O[C@H](CO)[C@@H](O)[C@H]1O | inactive | inactive | – | – | – | inactive | inactive | – | – | – | – | – | –
> 44 | 11.1 | 30.6 | 39.6 | Nc1ncnc2c1c1ccccc1n2[C@@H]1O[C@H](CO)[C@@H](O)[C@H]1O | inactive | inactive | > 44 | > 44 | > 44 | inactive | inactive | 43.5 | 1.1 | – | – | – | –
– | – | – | – | OC[C@H]1O[C@@H](n2c3ccccc3c3c(C4CC4)ncnc32)[C@H](O)[C@@H]1O | inactive | inactive | – | – | – | inactive | inactive | – | – | – | – | – | –
13.8 | 7.38 | 10.1 | 18.8 | Nc1ncnc2c1c1cc(-c3ccsc3)ccc1n2[C@@H]1O[C@H](CO)[C@@H](O)[C@H]1O | inactive | inactive | 30.2 | 25.6 | 17.3 | inactive | inactive | 46.3 | 2.5 | – | – | – | –
24.9 | 8.75 | 10 | – | Nc1ncnc2c1c1cc(-c3cccs3)ccc1n2[C@@H]1O[C@H](CO)[C@@H](O)[C@H]1O | inactive | inactive | > 44 | > 44 | 18.1 | inactive | inactive | – | – | – | – | – | –
– | – | – | – | C[n+]1cnc2c(c1N)c1ccccc1n2[C@@H]1O[C@H](CO)[C@@H](O)[C@H]1O | inactive | inactive | – | – | – | inactive | inactive | – | – | – | – | – | –
8.77 | 4.83 | 6.13 | 15.4 | Nc1ncnc2c1c1cc(-c3cc4ccccc4o3)ccc1n2[C@@H]1O[C@H](CO)[C@@H](O)[C@H]1O | – | – | 18 | 28 | 14.5 | – | – | > 100 | > 6.5 | 60 | 93 | 87 | 32
> 44 | 0.34 | 0.56 | – | Cc1ncnc2c1c1ccccc1n2[C@@H]1O[C@H](CO)[C@@H](O)[C@H]1O | – | – | > 44 | > 44 | > 44 | – | – | – | – | 15 | 11 | 54 | 82
> 44 | 8.81 | > 44 | 14.8 | CCCCc1cccc2c1c1c(N)ncnc1n2[C@@H]1O[C@H](CO)[C@@H](O)[C@H]1O | inactive | inactive | > 44 | > 44 | > 44 | inactive | inactive | 62.9 | 4.3 | – | – | – | –
– | – | – | – | Nc1ncnc2c1c1c(-c3ccccc3)cccc1n2[C@@H]1O[C@H](CO)[C@@H](O)[C@H]1O | inactive | inactive | – | – | – | inactive | inactive | – | – | – | – | – | –
– | – | – | – | Nc1ncnc2c1c1cc(-c3ccccc3)ccc1n2[C@@H]1O[C@H](CO)[C@@H](O)[C@H]1O | inactive | inactive | – | – | – | inactive | inactive | – | – | – | – | – | –
1.28 | 0.32 | 0.53 | 0.85 | Nc1ncnc2c1c1c(Cl)cccc1n2[C@@H]1O[C@H](CO)[C@@H](O)[C@H]1O | – | – | 1.66 | 1.71 | 1.16 | – | – | 1.14 | 1.3 | 21 | 21 | 17 | 12
– | – | – | – | Nc1ncnc2c1c1cc(Cl)ccc1n2[C@@H]1O[C@H](CO)[C@@H](O)[C@H]1O | inactive | inactive | – | – | – | inactive | inactive | – | – | – | – | – | –
– | – | – | – | Nc1ncnc2c1c1c(-c3ccco3)cccc1n2[C@@H]1O[C@H](CO)[C@@H](O)[C@H]1O | inactive | inactive | – | – | – | inactive | inactive | – | – | – | – | – | –
– | – | – | – | Nc1ncnc2c1c1c(-c3ccsc3)cccc1n2[C@@H]1O[C@H](CO)[C@@H](O)[C@H]1O | inactive | inactive | – | – | – | inactive | inactive | – | – | – | – | – | –
